Source: PubChem BioAssay AID2340 (Sanford-Burnham Center for Chemical Genomics, 2010)
The source made the active and inactive calls.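 The calls were made as follows: active = potency EC50 below 10 µM in the dose response test; inactive = the rest.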

What follows are compounds tested against G-protein coupled receptor 35 (Homo sapiens) (UniProt Q9HC97) (assay: GPR35 agonist activity of analogs, SAR follow-up, selectivity assay, imaging, U2OS, beta-arrestin-GFP, powder samples (AID 2340)). Settings: U2OS GPR35 beta-arrestin-GFP translocation imaging.
G-protein coupled receptor 35 (Homo sapiens), sequence (Q9HC97 whole entry, looked up): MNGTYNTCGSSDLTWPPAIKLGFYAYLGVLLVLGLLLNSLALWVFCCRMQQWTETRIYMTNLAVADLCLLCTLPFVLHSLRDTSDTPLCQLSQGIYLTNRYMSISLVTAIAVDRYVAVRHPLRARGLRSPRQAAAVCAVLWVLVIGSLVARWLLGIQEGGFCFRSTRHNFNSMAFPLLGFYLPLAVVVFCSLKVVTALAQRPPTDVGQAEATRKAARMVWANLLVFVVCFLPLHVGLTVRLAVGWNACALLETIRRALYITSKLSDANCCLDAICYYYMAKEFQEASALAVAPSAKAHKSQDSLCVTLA
In short: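 Assay system: human U2OS cells stably co-expressing GPR35 and beta-arrestin-GFP. Medium: serum-starved cells. Doses: Ten-point series, 62 nM to 32 µM, duplicates. Times: compound exposure 45 min at 37 °C. Signal: imaging of fixed, DAPI-stained arrestin-GFP cells. Read-out basis: spot-to-cytoplasm GFP ratio, sigmoidal fit. Benchmarks: positive control zaprinast, 10 µM.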
With `COc1cc2c(cc1NC(=O)C(C)Sc1ccc(NC(C)=O)cc1)oc1ccccc12` (stereo unspecified) the EC50 was > 32 µM (inactive).
In the case of `CN(C)S(=O)(=O)c1ccc(N2CCCC2)c(C(=O)N2CCN(c3ccc([N+](=O)[O-])cc3)CC2)c1`, the EC50 is reported as > 32 µM (inactive).
In the case of `Cc1occc1C(=O)Nc1ccc(OCc2ccccc2)cc1`, the EC50 is reported as > 32 µM (inactive).
With `CC(C)Oc1ccc(S(=O)(=O)N2CCOCC2)cc1NC(=O)c1ccc(N2CCCC2=O)cc1` the EC50 was > 32 µM (inactive).
For `COc1ccc(-c2csc(NC(=O)CSc3nnc4c(C)cc5ccccc5n34)n2)cc1`, the EC50 was > 32 µM (inactive).
With `Cc1cccc(N2CCN(C(=O)c3cc(S(=O)(=O)N(C)C)ccc3N3CCCC3)CC2)c1C` the EC50 was > 32 µM (inactive).
With `O=C(CSc1nc2ccccc2s1)N1c2ccccc2Sc2ccc(C(F)(F)F)cc21` the EC50 was > 32 µM (inactive).
With `COc1ccc2cc(C)c3nnc(SCC(=O)Nc4nc(-c5ccc(F)cc5)cs4)n3c2c1` the EC50 was > 32 µM (inactive).
With `CC(C)=CC(=O)Nc1ccc(OCc2ccccc2)cc1` the EC50 was > 32 µM (inactive).
`C=CCN(CC=C)S(=O)(=O)c1ccc(NC(=S)NC(=O)c2ccc(-c3ccccc3)cc2)cc1` was tested, and the EC50 was > 32 µM (inactive).
With `CC(Sc1nc2cc(Cl)ccc2s1)C(=O)Nc1cccc(S(=O)(=O)N2CCOCC2)c1` (stereo unspecified) the EC50 was > 32 µM (inactive).
With `C/C(C=NNC(=O)c1nnn(-c2nonc2N)c1CN1CCC(C)CC1)=C/c1ccccc1` the EC50 was > 32 µM (inactive).
In the case of `O=C(CSc1nc2ccccc2s1)N1c2ccccc2Sc2ccc(Cl)cc21`, the EC50 is reported as > 32 µM (inactive).
For `COc1cc2c(cc1NC(=O)CSc1ccccc1)oc1ccccc12`, the EC50 was > 32 µM (inactive).
`CCCN(CCC)Cc1c(C(=O)NN=C/C(C)=C\c2ccccc2)nnn1-c1nonc1N` was tested, and the EC50 was > 32 µM (inactive).
For `CCCN(CCC)Cc1c(C(=O)NN=C/C(C)=C\c2ccco2)nnn1-c1nonc1N`, the EC50 was > 32 µM (inactive).
For `CC(C)NS(=O)(=O)c1ccc(NC(=S)NC(=O)c2ccc(-c3ccccc3)cc2)cc1`, the EC50 was > 32 µM (inactive).
For `CCCN(CCC)Cc1c(C(=O)NN=Cc2c[nH]c3ccccc23)nnn1-c1nonc1N`, the EC50 was > 32 µM (inactive).
With `COc1ccccc1/C=C/C(=O)NC(=S)Nc1ccc(S(=O)(=O)N(C)c2ccccc2)cc1` the EC50 was > 32 µM (inactive).
`COc1ccc2c(c1)cc(C)c1nnc(SCC(=O)N(C)c3nc(-c4ccccc4)cs3)n12` was tested, and the EC50 was > 32 µM (inactive).
In the case of `COc1ccc(S(=O)(=O)N2CCOCC2)cc1NC(=O)c1cc2c(s1)CCCC2`, the EC50 is reported as > 32 µM (inactive).
